From ChEMBL document CHEMBL1126566, “Studies on analogues of classical antifolates bearing the naphthoyl group in place of benzoyl in the side chain” (J Med Chem, 1993)
pIC50, pKi: −log10 of the molar value.

Key:
[1] = test system: Mus musculus; test: Antitumor activity against E0771 mammary adenocarcinoma in mice at 12 mg/kg (5 days) was determined and […] at day 10 was reported; assay type: functional
In short: (§1)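 E0771 mammary adenocarcinoma implanted in mice, five mice per group. Treatment was given daily for 5 days, starting day 3 after implantation. Tumor volume was calculated as 4/3πr³ and averaged on days 7, 10 and 14. T/C (%) is the treated/control tumor volume. Toxic deaths were recorded.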

[2] = molecular target: T1, Dihydrofolate reductase (Mus musculus, UniProt P00375); test: Inhibitory activity of Dihydrofolate reductase in L1210 cells; assay type: cell-based
T1 sequence (P00375 whole entry): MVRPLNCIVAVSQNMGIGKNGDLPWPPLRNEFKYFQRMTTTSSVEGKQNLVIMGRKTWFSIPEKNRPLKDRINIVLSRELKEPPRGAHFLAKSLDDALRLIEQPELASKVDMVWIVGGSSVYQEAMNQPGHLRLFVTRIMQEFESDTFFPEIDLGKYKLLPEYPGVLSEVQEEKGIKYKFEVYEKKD

[3] = test system: Mus musculus; test: Antitumor activity against E0771 mammary adenocarcinoma in mice at 12 mg/kg(5 days) was determined and tumor volume at day 14 was reported; assay type: functional
In short: (§2)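 Mice bearing implanted E0771 mammary adenocarcinoma, five per test group. Dosing was daily for 5 days, starting on day 3 after implantation. Tumor volume (mm³) was calculated as 4/3πr³ and is also expressed as treated/control (%).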

[4] = test system: Mus musculus; test: Antitumor activity against E0771 mammary adenocarcinoma in mice at 24 mg/kg(5 days) was determined and […] at day 10 was reported; assay type: functional
[5] = test system: L1210; test: Tested for the ability to inhibit growth in vitro against L1210; assay type: functional, cell-based; conditions: Mus musculus
[6] = test system: L1210; test: Tested for transport into L1210 cells measured as cell influx; assay type: functional, cell-based, Mus musculus
[7] = test system: Mus musculus; test: Antitumor activity against E0771 mammary adenocarcinoma in mice at 12 mg/kg(5 days) was determined and tumor volume at day 10 was reported; assay type: functional; in short: as §2
[8] = test system: Mus musculus; test: Antitumor activity against E0771 mammary adenocarcinoma in mice at 24 mg/kg(5 days) was determined and […] at day 7 was reported; assay type: functional; in short: as §1
[9] = test system: HL-60; test: Tested for the ability to inhibit growth in vitro against HL60; assay type: functional, cell-based; conditions: Homo sapiens
[10] = test system: Mus musculus; test: Antitumor activity against E0771 mammary adenocarcinoma in mice at 24 mg/kg(5 days) was determined and […] at day 14 was reported; assay type: functional
[11] = test system: Mus musculus; test: Antitumor activity against E0771 mammary adenocarcinoma in mice at 24 mg/kg(5 days) was determined and tumor volume at day 7 was reported; assay type: functional; in short: as §2
[12] = test system: Mus musculus; test: Antitumor activity against E0771 mammary adenocarcinoma in mice at 12 mg/kg(5 days) was determined and tumor volume at day 7 was reported; assay type: functional; in short: as §2
[13] = test system: CCRF-CEM; test: Percent inhibition of Folyl-polyglutamate synthase from CCRF-CEM cells; assay type: cell-based; design: concentration or dose not given beside the values; conditions: Homo sapiens, dose or concentration not given here
In short: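 FPGS was partially purified from CCRF-CEM cells by (NH₄)₂SO₄ fractionation and gel sieving, with no detectable γ-glutamyl hydrolase. Product was separated on DEAE-cellulose. Percent inhibition is reported.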

[14] = test system: Mus musculus; test: Antitumor activity against E0771 mammary adenocarcinoma in mice at 24 mg/kg(5 days) was determined and tumor volume at day 14 was reported; assay type: functional; in short: as §2
[15] = test system: CCRF S-180; test: Tested for the ability to inhibit growth in vitro against S180; assay type: functional, cell-based; conditions: Mus musculus
[16] = Activity relative to saturating aminopterine at 100 uM against CCRF-CEM Folyl-polyglutamate synthetase; assay type: ADME; conditions: human
In short: (§3)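 FPGS from CCRF-CEM cells: freeze-thawed lysates fractionated by (NH₄)₂SO₄ (0–40% saturation pellet) and gel sieving, stored at –90 °C in 20% glycerol, free of detectable γ-glutamyl hydrolase. Product was separated on DEAE-cellulose minicolumns. Run in duplicate or triplicate, and each experiment was repeated at least once.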

[17] = test system: Mus musculus; test: Antitumor activity against E0771 mammary adenocarcinoma in mice at 12 mg/kg(5 days) was determined and […] at day 7 was reported; assay type: functional
[18] = test system: Mus musculus; test: Antitumor activity against E0771 mammary adenocarcinoma in mice at 24 mg/kg(5 days) was determined and tumor volume at day 10 was reported; assay type: functional; in short: as §2
[19] = test system: Mus musculus; test: Antitumor activity against E0771 mammary adenocarcinoma in mice at 12 mg/kg (5 days) was determined and […] at day 14 was reported; assay type: functional
[20] = molecular target: T2, Folylpolyglutamate synthase, mitochondrial (Mus musculus) (UniProt P48760); test: Specific activity of L1210 Folyl-polyglutamate synthase
T2 sequence (whole entry): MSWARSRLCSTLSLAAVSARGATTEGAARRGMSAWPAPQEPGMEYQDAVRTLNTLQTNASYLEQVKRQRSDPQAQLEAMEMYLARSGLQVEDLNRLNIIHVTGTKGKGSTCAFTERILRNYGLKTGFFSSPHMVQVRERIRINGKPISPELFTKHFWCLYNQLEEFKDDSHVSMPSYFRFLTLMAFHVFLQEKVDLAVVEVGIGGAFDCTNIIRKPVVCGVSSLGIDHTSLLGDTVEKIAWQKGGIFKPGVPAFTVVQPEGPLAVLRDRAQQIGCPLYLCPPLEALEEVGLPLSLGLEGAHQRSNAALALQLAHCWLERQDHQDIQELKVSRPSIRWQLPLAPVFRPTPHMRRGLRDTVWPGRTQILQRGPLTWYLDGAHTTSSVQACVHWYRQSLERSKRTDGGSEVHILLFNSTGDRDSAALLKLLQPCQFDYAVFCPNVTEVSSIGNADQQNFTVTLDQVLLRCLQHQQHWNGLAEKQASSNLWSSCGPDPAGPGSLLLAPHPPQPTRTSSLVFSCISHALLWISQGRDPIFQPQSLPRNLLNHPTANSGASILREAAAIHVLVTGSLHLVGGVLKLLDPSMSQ
In short: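 FPGS from L1210 cells was assayed by [³H]glutamate ligation, like the human enzyme assay. Each folate substrate was at 100 μM, and only specific activity was measured.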

[21] = test system: Mus musculus; test: Antitumor activity against E0771 mammary adenocarcinoma in mice at 6 mg/kg(5 days) was determined and tumor volume at day 10 was reported; assay type: functional; in short: as §2
[22] = test system: Mus musculus; test: Antitumor activity against E0771 mammary adenocarcinoma in mice at 30 mg/kg(5 days) was determined and […] at day 14 was reported; assay type: functional
[23] = test system: Mus musculus; test: Antitumor activity against E0771 mammary adenocarcinoma in mice at 6 mg/kg(5 days) was determined and […] at day 10 was reported; assay type: functional; in short: as §1
[24] = test system: Mus musculus; test: Antitumor activity against E0771 mammary adenocarcinoma in mice at 3 mg/kg(5 days) was determined and tumor volume at day 10 was reported; assay type: functional; in short: as §2
[25] = test system: Mus musculus; test: Antitumor activity against E0771 mammary adenocarcinoma in mice at 30 mg/kg(5 days) was determined and tumor volume at day 14 was reported; assay type: functional
[26] = test system: Mus musculus; test: Antitumor activity against E0771 mammary adenocarcinoma in mice at 100 mg/kg(5 days) was determined and […] at day 14 was reported; assay type: functional
[27] = test system: Mus musculus; test: Antitumor activity against E0771 mammary adenocarcinoma in mice at 6 mg/kg(5 days) was determined and tumor volume at day 7 was reported; assay type: functional; in short: as §2
[28] = test system: Mus musculus; test: Antitumor activity against E0771 mammary adenocarcinoma in mice at 3 mg/kg(5 days) was determined and […] at day 7 was reported; assay type: functional; in short: as §1
[29] = test system: Mus musculus; test: Antitumor activity against E0771 mammary adenocarcinoma in mice at 3 mg/kg(5 days) was determined and […] at day 10 was reported; assay type: functional; in short: as §1
[30] = test system: Mus musculus; test: Antitumor activity against E0771 mammary adenocarcinoma in mice at 3 mg/kg(5 days) was determined and tumor volume at day 7 was reported; assay type: functional; in short: as §2
[31] = test system: Folyl-polyglutamate synthase; test: Michaelis-Menten constant was determined against CCRF-CEM Folyl-polyglutamate synthase; assay type: ADME; conditions: human, folylpolyglutamate synthase from CCRF-CEM cells; in short: as §3
[32] = test system: Mus musculus; test: Antitumor activity against E0771 mammary adenocarcinoma in mice at 6 mg/kg(5 days) was determined and […] at day 7 was reported; assay type: functional; in short: as §1
[33] = test system: CCRF S-180; test: Tested for the ability to inhibit growth in vitro against S180 cells; assay type: functional, cell-based; conditions: Mus musculus
[34] = test system: Mus musculus; test: Antitumor activity against E0771 mammary adenocarcinoma in mice at 100 mg/kg(5 days) was determined and tumor volume at day 14 was reported; assay type: functional; in short: as §2

Structure (SMILES): Cc1c(CN(C)c2ccc(C(=O)NC(CCC(=O)O)C(=O)O)c3ccccc23)cnc2nc(N)nc(N)c12 (configuration not stated)
- T/C [1]: 53%
- pKi [2]: 11.32
- Tumor volume [3]: 1048 mm**3
- T/C [4]: 19%
- pIC50 [5]: 8.62
- pKi [6]: 6.18
- Tumor volume [7]: 333 mm**3
- T/C [8]: 39%
- pIC50 [9]: 9.25
- T/C [10]: 28%
- Tumor volume [11]: 87 mm**3
- Tumor volume [12]: 108 mm**3
- inhibition [13]: 10%
- Tumor volume [14]: 493 mm**3
- pIC50 [15]: 8.59
- Relative Vmax [16]: 0.04
- T/C [17]: 49%
- Tumor volume [18]: 119 mm**3
- T/C [19]: 60%

Structure (SMILES): CN(Cc1cnc2nc(N)nc(N)c2n1)c1ccc(C(=O)N[C@@H](CCC(=O)O)C(=O)O)cc1 [METHOTREXATE]
- Specific activity (pM hr-1 (mg of protein)-1) [20]: 0.38
- Tumor volume [21]: 187 mm**3
- T/C [22]: 31%
- T/C [23]: 30%
- Tumor volume [24]: 624 mm**3
- pIC50 [5]: 8.05
- pKi [6]: 5.41
- Tumor volume [25]: 540 mm**3
- T/C [26]: 83%
- Tumor volume [27]: 108 mm**3
- pIC50 [9]: 8.09
- T/C [28]: 81%
- T/C [29]: 100%
- Tumor volume [30]: 180 mm**3
- Km [31]: 42 µM
- T/C [32]: 49%
- pIC50 [33]: 8.00
- Tumor volume [34]: 1437 mm**3
